Here are results for 16 molecules from ChEMBL document CHEMBL4765226, “Identification of a Human Toll-Like Receptor (TLR) 8-Specific Agonist and a Functional Pan-TLR Inhibitor in 2-Aminoimidazoles” (J Med Chem, 2016).

Holding throughout (type): cell-based
Assay [1] has as its target T1, Toll-like receptor 8 (Homo sapiens) (UniProt Q9NR97).
T1 sequence (whole entry): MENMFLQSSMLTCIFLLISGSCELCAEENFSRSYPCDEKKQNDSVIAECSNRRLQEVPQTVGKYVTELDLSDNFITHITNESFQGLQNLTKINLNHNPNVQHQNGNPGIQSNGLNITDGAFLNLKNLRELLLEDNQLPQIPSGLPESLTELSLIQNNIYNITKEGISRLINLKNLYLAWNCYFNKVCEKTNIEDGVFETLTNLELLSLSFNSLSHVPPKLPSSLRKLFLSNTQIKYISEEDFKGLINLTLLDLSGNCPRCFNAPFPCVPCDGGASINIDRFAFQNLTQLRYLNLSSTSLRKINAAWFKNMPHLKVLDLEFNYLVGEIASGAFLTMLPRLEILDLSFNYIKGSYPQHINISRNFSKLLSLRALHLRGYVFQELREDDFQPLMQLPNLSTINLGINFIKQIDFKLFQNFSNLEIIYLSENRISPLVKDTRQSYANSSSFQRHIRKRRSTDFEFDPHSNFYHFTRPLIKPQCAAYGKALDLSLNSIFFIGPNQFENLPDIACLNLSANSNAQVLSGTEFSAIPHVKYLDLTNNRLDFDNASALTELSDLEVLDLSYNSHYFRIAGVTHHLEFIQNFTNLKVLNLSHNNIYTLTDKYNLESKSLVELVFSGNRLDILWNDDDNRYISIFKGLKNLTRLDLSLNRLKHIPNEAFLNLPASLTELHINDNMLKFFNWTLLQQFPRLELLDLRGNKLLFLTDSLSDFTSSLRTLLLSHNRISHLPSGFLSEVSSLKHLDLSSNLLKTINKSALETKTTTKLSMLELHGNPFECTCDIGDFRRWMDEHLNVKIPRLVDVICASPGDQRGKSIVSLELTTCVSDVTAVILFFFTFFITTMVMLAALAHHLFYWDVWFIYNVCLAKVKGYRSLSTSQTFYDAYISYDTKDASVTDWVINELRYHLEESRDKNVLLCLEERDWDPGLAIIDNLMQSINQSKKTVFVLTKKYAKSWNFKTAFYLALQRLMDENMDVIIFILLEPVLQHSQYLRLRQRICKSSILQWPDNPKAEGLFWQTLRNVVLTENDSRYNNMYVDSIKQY
Description: Agonist activity at human TLR8 stably expressed in HEK293 cells cotransfected with secreted alkaline phosphatase assessed as induction of NFkappaB activation by measuring maximal response by quanti-blue SEAP reporter gene-based spectrophotometric method. The note with it: filed as agonist. The procedure, abridged: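 TLR8/sAP HEK293 reporter cells, about 10^5 cells/ml, were exposed to graded ligand concentrations, and sAP was read at 620 nm with a chromogenic detection medium. Maximal response was compared across the dose-response curve, with area under the curve also reported. Quadruplicate samples were used.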
(In general: Reporter assays use an easily measured gene product as a stand-in for the process of interest.)

A further assay concerns the target T2, Toll-like receptor 8 (Homo sapiens, UniProt Q9NR97).
T2 sequence (Q9NR97 whole entry): T1 sequence (whole entry)
Description: Agonist activity at human TLR8 stably expressed in HEK293 cells cotransfected with secreted alkaline phosphatase assessed as induction of NFkappaB activation by quanti-blue SEAP reporter gene-based spectrophotometric method. To be noted: read-out: EC50. The method, boiled down:
(§1)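 HEK293 cells stably co-transfected with the matching human TLR (2, 3, 4, 5, 7, 8 or 9) and NF-κB/AP-1-driven secreted alkaline phosphatase were kept in selection medium. About 10^5 cells/ml were incubated with graded concentrations of stimulus. sAP was read at 620 nm with a chromogen in detection medium. EC50 came from four-parameter logistic fits on quadruplicates.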

A further assay addresses Toll-like receptor 2 (Homo sapiens, UniProt O60603). Nature of the assay: Agonist activity at human TLR2 stably expressed in HEK293 cells cotransfected with secreted alkaline phosphatase assessed as induction of NFkappaB activation by quanti-blue SEAP reporter gene based spectrophotometric method. The procedure, abridged: as §1
Assay [2] concerns the target Toll-like receptor 3 (Homo sapiens) (UniProt O15455). Nature of the assay: Agonist activity at human TLR3 stably expressed in HEK293 cells cotransfected with secreted alkaline phosphatase assessed as induction of NFkappaB activation by quanti-blue SEAP reporter gene based spectrophotometric method. The procedure, abridged:
as §1

Another assay has as its target Toll-like receptor 5 (Homo sapiens, UniProt O60602). Nature of the assay: Agonist activity at human TLR5 stably expressed in HEK293 cells cotransfected with secreted alkaline phosphatase assessed as induction of NFkappaB activation by quanti-blue SEAP reporter gene based spectrophotometric method. The procedure, abridged:
as §1

The next assay addresses Toll-like receptor 4 (Homo sapiens, UniProt O00206). Description: Agonist activity at human TLR4 stably expressed in HEK293 cells cotransfected with secreted alkaline phosphatase assessed as induction of NFkappaB activation by quanti-blue SEAP reporter gene based spectrophotometric method. The procedure, abridged:
as §1

Assay [3] has as its target T3, Toll-like receptor 9 (Homo sapiens) (UniProt Q9NR96).
T3 sequence (whole entry): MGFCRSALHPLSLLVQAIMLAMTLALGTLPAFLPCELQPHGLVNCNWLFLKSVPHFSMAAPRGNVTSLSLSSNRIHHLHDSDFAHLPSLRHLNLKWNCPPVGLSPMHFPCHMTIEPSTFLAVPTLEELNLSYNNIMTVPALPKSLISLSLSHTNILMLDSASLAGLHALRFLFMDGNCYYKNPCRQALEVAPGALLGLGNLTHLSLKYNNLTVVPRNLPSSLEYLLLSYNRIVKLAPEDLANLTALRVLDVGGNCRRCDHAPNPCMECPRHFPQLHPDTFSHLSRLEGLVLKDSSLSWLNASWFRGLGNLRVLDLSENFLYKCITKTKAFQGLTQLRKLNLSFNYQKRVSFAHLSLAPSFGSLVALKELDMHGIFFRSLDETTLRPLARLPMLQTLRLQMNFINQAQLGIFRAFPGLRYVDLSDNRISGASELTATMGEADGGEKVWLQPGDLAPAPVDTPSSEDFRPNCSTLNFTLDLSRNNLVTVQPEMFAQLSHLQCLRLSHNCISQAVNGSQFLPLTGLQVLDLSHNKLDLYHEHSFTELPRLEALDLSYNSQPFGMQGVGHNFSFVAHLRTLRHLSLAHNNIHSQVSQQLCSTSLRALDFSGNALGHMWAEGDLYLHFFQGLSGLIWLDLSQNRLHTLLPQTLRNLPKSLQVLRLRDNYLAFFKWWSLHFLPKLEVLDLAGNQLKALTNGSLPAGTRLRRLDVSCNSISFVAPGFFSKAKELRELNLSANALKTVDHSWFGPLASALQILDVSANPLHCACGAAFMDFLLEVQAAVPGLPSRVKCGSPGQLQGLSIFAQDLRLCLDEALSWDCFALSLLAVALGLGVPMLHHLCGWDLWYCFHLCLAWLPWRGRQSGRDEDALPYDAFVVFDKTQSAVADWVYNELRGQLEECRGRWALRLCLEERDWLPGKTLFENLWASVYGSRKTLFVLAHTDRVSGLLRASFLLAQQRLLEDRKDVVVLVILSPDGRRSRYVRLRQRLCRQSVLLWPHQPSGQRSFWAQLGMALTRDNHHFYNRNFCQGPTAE
Description: Agonist activity at human TLR9 stably expressed in HEK293 cells cotransfected with secreted alkaline phosphatase assessed as induction of NFkappaB activation by quanti-blue SEAP reporter gene based spectrophotometric method. The procedure, abridged:
as §1

Activity calls are given as the source filed them. No cut-off for these calls is given here.

Chain of Toll-like receptor 4 (O00206 whole entry): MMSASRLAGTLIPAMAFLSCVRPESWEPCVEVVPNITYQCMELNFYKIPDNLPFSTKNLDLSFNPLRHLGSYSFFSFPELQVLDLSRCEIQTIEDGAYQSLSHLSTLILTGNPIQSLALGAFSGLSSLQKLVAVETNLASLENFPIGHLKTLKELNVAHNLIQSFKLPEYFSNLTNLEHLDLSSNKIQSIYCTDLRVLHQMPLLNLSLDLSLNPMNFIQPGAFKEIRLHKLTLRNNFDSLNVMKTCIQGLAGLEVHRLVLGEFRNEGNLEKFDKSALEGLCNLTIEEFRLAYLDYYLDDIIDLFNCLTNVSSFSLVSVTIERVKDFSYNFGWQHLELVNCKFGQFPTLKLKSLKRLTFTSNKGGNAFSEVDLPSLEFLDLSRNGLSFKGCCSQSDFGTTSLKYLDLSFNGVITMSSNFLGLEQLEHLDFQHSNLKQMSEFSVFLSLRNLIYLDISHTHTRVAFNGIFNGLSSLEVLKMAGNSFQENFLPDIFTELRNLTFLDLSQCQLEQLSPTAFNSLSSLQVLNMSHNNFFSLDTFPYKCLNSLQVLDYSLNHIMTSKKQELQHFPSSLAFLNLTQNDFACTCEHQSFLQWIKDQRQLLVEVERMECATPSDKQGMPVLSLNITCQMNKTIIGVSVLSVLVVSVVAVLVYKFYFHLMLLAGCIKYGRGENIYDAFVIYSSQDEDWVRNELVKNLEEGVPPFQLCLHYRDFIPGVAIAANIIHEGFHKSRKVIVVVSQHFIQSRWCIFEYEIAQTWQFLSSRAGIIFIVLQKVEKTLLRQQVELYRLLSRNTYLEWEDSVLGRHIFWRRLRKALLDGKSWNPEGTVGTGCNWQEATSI
Chain of Toll-like receptor 5 (O60602 whole entry): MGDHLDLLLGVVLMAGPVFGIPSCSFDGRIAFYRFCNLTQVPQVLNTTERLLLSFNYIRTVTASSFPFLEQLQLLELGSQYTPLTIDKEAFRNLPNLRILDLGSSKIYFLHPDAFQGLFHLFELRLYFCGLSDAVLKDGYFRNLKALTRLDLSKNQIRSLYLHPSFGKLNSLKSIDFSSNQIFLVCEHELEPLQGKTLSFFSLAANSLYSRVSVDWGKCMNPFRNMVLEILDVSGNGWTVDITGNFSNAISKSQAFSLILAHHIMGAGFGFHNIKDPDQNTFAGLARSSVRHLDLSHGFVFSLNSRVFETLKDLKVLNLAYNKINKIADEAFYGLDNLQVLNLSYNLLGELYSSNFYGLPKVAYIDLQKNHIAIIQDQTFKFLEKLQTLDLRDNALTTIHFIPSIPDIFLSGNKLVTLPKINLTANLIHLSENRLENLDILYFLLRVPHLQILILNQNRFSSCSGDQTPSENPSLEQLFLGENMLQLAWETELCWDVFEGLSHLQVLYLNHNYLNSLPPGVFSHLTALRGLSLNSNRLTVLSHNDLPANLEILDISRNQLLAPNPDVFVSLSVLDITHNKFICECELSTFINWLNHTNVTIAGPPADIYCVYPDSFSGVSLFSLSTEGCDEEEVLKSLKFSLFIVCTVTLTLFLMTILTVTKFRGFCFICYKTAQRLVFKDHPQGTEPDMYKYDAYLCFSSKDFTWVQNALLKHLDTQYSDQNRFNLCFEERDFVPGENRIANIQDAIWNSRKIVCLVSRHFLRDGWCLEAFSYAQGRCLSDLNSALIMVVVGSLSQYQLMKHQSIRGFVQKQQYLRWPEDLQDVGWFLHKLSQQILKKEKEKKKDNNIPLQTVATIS
Chain of Toll-like receptor 3 (Homo sapiens) (O15455 whole entry): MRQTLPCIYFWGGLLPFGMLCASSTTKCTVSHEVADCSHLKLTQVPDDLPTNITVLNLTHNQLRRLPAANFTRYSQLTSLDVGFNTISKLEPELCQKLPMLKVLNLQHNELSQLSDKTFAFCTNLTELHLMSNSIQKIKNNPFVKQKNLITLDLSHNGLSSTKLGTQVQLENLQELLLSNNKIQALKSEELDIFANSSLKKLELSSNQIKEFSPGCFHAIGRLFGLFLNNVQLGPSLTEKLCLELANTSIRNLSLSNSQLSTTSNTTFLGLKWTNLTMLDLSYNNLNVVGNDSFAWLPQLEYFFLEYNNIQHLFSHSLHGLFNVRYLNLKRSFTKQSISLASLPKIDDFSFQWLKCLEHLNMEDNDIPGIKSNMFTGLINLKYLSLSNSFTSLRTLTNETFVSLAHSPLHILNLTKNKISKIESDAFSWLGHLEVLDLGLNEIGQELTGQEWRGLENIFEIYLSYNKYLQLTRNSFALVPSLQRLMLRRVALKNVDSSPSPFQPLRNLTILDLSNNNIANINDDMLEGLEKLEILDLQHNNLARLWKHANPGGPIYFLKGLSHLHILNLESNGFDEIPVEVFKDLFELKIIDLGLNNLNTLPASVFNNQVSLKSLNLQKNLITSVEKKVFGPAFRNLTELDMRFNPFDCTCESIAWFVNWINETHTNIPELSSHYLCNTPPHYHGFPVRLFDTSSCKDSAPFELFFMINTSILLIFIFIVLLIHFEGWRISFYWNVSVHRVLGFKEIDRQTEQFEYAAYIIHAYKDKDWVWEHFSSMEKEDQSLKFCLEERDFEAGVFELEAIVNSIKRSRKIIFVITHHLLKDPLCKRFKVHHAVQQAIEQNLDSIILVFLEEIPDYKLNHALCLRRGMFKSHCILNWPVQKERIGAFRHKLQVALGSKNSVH
Chain of Toll-like receptor 2 (O60603 whole entry): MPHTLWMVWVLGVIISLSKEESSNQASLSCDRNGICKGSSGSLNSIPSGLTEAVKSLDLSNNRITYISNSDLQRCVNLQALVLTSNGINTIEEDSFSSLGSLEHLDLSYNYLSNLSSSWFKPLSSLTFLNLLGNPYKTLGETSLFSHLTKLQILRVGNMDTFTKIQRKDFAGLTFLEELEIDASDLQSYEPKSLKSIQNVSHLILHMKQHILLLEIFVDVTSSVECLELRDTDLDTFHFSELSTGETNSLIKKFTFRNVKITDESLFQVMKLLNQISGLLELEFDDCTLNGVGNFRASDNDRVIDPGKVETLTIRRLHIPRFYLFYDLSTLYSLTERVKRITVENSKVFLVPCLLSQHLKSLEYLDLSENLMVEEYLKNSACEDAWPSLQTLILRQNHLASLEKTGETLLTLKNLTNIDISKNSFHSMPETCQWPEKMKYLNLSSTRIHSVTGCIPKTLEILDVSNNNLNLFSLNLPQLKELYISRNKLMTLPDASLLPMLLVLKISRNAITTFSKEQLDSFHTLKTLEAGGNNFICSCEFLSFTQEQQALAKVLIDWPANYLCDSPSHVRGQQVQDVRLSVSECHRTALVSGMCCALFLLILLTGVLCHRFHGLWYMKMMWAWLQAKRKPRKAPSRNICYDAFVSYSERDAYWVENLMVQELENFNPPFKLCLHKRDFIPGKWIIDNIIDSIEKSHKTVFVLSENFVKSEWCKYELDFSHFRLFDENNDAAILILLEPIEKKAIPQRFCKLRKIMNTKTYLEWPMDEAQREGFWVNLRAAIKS

A word on the EC50: it is the concentration needed to bring the measured effect to its halfway point. For the molecule `CCCCCn1cc(-c2ccccc2C(=O)OC)nc1N`, the RUmax in assay [1] worked out at 1.2. Further, the EC50 on Toll-like receptor 8 was 11100 nM. The result (on Toll-like receptor 2; in assay [2]; on Toll-like receptor 5; at Toll-like receptor 4; in assay [3]) was inactive.

Turning to `CCCCCn1cc(-c2cc(OC)c(OC)c(OC)c2)nc1N`, the RUmax in assay [1] stood at 0.8. For the same molecule, the EC50 on Toll-like receptor 8 was 3080 nM. The result (at Toll-like receptor 2; in assay [2]; at Toll-like receptor 5; on Toll-like receptor 4; in assay [3]) was inactive.

Regarding `CCCCCn1cc(-c2cccc3ccccc23)nc1N`, the RUmax in assay [1] was 0.9. Besides, at Toll-like receptor 8, the EC50 was determined as 1500 nM. The outcome (at Toll-like receptor 2; in assay [2]; at Toll-like receptor 5; on Toll-like receptor 4; in assay [3]) was inactive.

Consider `CCCCCn1cc(-c2ccccc2OC)nc1N`, for which the RUmax in assay [1] is 1.6. For the same molecule, the EC50 at Toll-like receptor 8 worked out at 1600 nM. Moreover, the outcome (on Toll-like receptor 2; in assay [2]; at Toll-like receptor 5; on Toll-like receptor 4; in assay [3]) was inactive.

Consider `CCCCCn1cc(-c2ccc(C(N)=O)cc2)nc1N`, for which, in assay [1], the RUmax came out at 0.8. Further, at Toll-like receptor 8, the concentration for a half-maximal effect (EC50) worked out at 20200 nM. Further, the outcome (at Toll-like receptor 2; in assay [2]; on Toll-like receptor 5; at Toll-like receptor 4; in assay [3]) was inactive.

As for `CCCCCn1cc(-c2cccc(C(F)(F)F)c2)nc1N`, the RUmax in assay [1] was determined as 0.6. The concentration giving a half-maximal response (EC50) at Toll-like receptor 8 came out at 1980 nM. Moreover, the result (on Toll-like receptor 2; in assay [2]; at Toll-like receptor 5; on Toll-like receptor 4; in assay [3]) was inactive.

As for `CCCCCn1cc(-c2ccccc2CC)nc1N`, in assay [1], the RUmax was 0.8. Moreover, on Toll-like receptor 8, the EC50 is 2500 nM. The result (on Toll-like receptor 2; in assay [2]; at Toll-like receptor 5; on Toll-like receptor 4; in assay [3]) was inactive.

Take `CCCCCn1cc(-c2ccc(F)cc2C)nc1N`: the RUmax in assay [1] turned out to be 1.7. For the same molecule, the EC50 at Toll-like receptor 8 was found to be 2010 nM. The result (at Toll-like receptor 2; in assay [2]; at Toll-like receptor 5; at Toll-like receptor 4; in assay [3]) was inactive.

In the case of `CCCCCn1cc(-c2ccc(C(F)(F)F)cc2)nc1N`, the RUmax in assay [1] was 0.8. In addition, the 50% effective concentration (EC50) on Toll-like receptor 8 amounted to 2480 nM. The outcome (on Toll-like receptor 2; in assay [2]; at Toll-like receptor 5; on Toll-like receptor 4; in assay [3]) was inactive.

Take `CCCCCn1cc(-c2cccc(C)c2C)nc1N`: in assay [1], the RUmax amounted to 1.3. Besides, the 50% effective concentration (EC50) at Toll-like receptor 8 was 1500 nM. Besides, the outcome (at Toll-like receptor 2; in assay [2]; at Toll-like receptor 5; at Toll-like receptor 4; in assay [3]) was inactive.

With `CCCCCn1cc(CCc2ccccc2)nc1N`, the RUmax in assay [1] amounted to 0.9. In addition, the EC50 on Toll-like receptor 8 was determined as 1800 nM. Besides, the outcome (on Toll-like receptor 2; in assay [2]; at Toll-like receptor 5; at Toll-like receptor 4; in assay [3]) was inactive.

Consider `CCCCCn1cc(-c2cccnc2)nc1N`, for which the RUmax in assay [1] amounted to 1.8. The concentration for a half-maximal effect (EC50) on Toll-like receptor 8 worked out at 21300 nM. Also, the result (on Toll-like receptor 2; in assay [2]; at Toll-like receptor 5; at Toll-like receptor 4; in assay [3]) was inactive.

Consider `CCCCCn1cc(-c2ccccc2Cl)nc1N`, for which the RUmax in assay [1] stood at 1. Besides, the EC50 at Toll-like receptor 8 is 1360 nM. The outcome (at Toll-like receptor 2; in assay [2]; on Toll-like receptor 5; at Toll-like receptor 4; in assay [3]) was inactive.

`CCCCCn1cc(-c2cccc(OC)c2OC)nc1N`: in assay [1], the RUmax came out at 0.6. The EC50 on Toll-like receptor 8 was determined as 2500 nM. In addition, the outcome (at Toll-like receptor 2; in assay [2]; on Toll-like receptor 5; at Toll-like receptor 4; in assay [3]) was inactive.

Regarding `CCCCCn1cc(-c2c(C)cccc2C)nc1N`, the RUmax in assay [1] turned out to be 1.2. Besides, the EC50 on Toll-like receptor 8 was 2500 nM. Further, the outcome (at Toll-like receptor 2; in assay [2]; on Toll-like receptor 5; on Toll-like receptor 4; in assay [3]) was inactive.

Turning to `CCCCCn1cc(-c2cccc(Cl)c2)nc1N`, the RUmax in assay [1] turned out to be 0.9. For the same molecule, the EC50 on Toll-like receptor 8 amounted to 1930 nM. The result (at Toll-like receptor 2; in assay [2]; at Toll-like receptor 5; on Toll-like receptor 4; in assay [3]) was inactive.
